Experimental data as given in ChEMBL document CHEMBL1156795, “Rational design of 5-phenyl-3-isoxazolecarboxylic acid ethyl esters as growth inhibitors of Mycobacterium tuberculosis. a potent and selective series for further drug development” (J Med Chem, 2010).
In brackets after ≈: the same amount, converted by molar mass. Activity calls are given as the source filed them. No cut-off for these calls is given here.

Tests used:
[1] = test system: Mycobacterium tuberculosis; test: Antimycobacterial activity against Mycobacterium tuberculosis H37Rv after […] by microplate alamar; type: functional
Outline: (§1)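 Microplate Alamar blue assay (MABA) on Mtb H37Rv. MIC reported as the average of two to three independent experiments.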

[2] = test system: Mycobacterium tuberculosis; test: Antimycobacterial activity against Mycobacterium tuberculosis H37Rv expressing pFCA-luxAB after 10 days by low-oxygen recovery assay; type: functional; settings: 240 h
Outline: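 Low oxygen recovery assay (LORA): a luminescence-based read-out of activity against non-replicating Mtb under oxygen-deprived conditions. MIC averaged over two to three independent experiments.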

Vero = test: (§2) Cytotoxicity against african green monkey Vero cells after 72 hrs; type: cell-based, Chlorocebus sabaeus; settings: Chlorocebus sabaeus, Vero, 72 h
Candida albicans = test: Antimicrobial activity against Candida albicans; type: functional
[3] = test system: Mycolicibacterium smegmatis; test: Antimicrobial activity against Mycobacterium smegmatis; type: functional
Toxoplasma gondii = test: Antimicrobial activity against Toxoplasma gondii; type: functional, organism-based
Staphylococcus aureus = test: Antimicrobial activity against Staphylococcus aureus; type: functional
Escherichia coli = test: Antimicrobial activity against Escherichia coli; type: functional
[4] = test system: Mycobacterium tuberculosis; test: Antimycobacterial activity against Mycobacterium tuberculosis H37Rv; type: functional; outline: as §1
[5] = as §2; type: cell-based, Chlorocebus sabaeus; settings: chlorocebus sabaeus, Vero cells; read-out: MIC

Compound	MIC [1] [µM]	MIC [2] [µM]	IC50 (Vero) [µM]	also measured
CCOC(=O)c1cc(-c2cccc(OCc3ccc(Cl)c(Cl)c3)c2)on1	2.7 (≈ 1.06 µg/mL)	10.6 (≈ 4.16 µg/mL)	–	–
CCOC(=O)c1cc(-c2cccc(OCc3cccc(C(F)(F)F)c3F)c2)on1	0.6 (≈ 0.246 µg/mL)	7 (≈ 2.87 µg/mL)	> 128	–
CCOC(=O)c1cc(-c2cccc(OCc3cccc(C(F)(F)F)c3)c2)on1	0.6 (≈ 0.235 µg/mL)	8 (≈ 3.13 µg/mL)	> 128	MIC (Candida albicans): > 100 µM; MIC [3]: > 100 µM; Activity (Toxoplasma gondii): inactive; MIC (Staphylococcus aureus): > 100 µM; MIC (Escherichia coli): > 100 µM
CCOC(=O)c1cc(-c2cccc(OCc3cccc([N+](=O)[O-])c3)c2)on1	0.6 (≈ 0.221 µg/mL)	8.7 (≈ 3.2 µg/mL)	> 128	–
CCOC(=O)c1cc(-c2cccc(OCc3ccc(F)cc3)c2)on1	1.8 (≈ 0.614 µg/mL)	24 (≈ 8.19 µg/mL)	–	–
CCOC(=O)c1cc(-c2cccc(OCc3cccc(C#N)c3)c2)on1	0.6 (≈ 0.209 µg/mL)	26.5 (≈ 9.23 µg/mL)	> 128	–
CCOC(=O)c1cc(-c2cccc(OCc3ccc(F)cc3F)c2)on1	1 (≈ 0.359 µg/mL)	15.7 (≈ 5.64 µg/mL)	> 128	–
CO[C@H]1/C=C/O[C@@]2(C)Oc3c(C)c(O)c4c(O)c(c(/C=N/N5CCN(C)CC5)c(O)c4c3C2=O)NC(=O)/C(C)=C\C=C\[C@H](C)[C@H](O)[C@@H](C)[C@@H](O)[C@@H](C)[C@H](OC(C)=O)[C@@H]1C [RIFAMPIN]	0.1 (≈ 0.0823 µg/mL)	1.9 (≈ 1.56 µg/mL)	–	–
CCOC(=O)c1cc(-c2cccc(NCc3cccc(C(F)(F)F)c3)c2)on1	1.1 (≈ 0.429 µg/mL)	15.3 (≈ 5.97 µg/mL)	> 128	–
CCOC(=O)c1cc(-c2cccc(Oc3cc(C(F)(F)F)nc4ccccc34)c2)on1	–	–	–	MIC [4]: 0.95 µM (≈ 0.407 µg/mL)
CCOC(=O)c1cc(-c2ccc(C(O)c3cccc(OC)c3)cc2)on1 (stereo not drawn)	2.8 (≈ 0.989 µg/mL)	23.9 (≈ 8.45 µg/mL)	–	–
CCOC(=O)c1cc(-c2cccc(OCc3ccc(F)c(F)c3)c2)[nH]n1	32 (≈ 11.5 µg/mL)	> 128	–	–
CCOC(=O)c1cc(-c2cccc(OCC(=O)N3CCOCC3)c2)on1	13.8 (≈ 4.97 µg/mL)	48.9 (≈ 17.6 µg/mL)	–	–
CCOC(=O)c1cc(-c2cccc(OCc3c(F)ccc(F)c3F)c2)on1	1 (≈ 0.377 µg/mL)	10.9 (≈ 4.11 µg/mL)	–	–
CCOC(=O)c1cc(-c2cccc(OCc3ccccc3)c2)on1	1.2 (≈ 0.388 µg/mL)	41.5 (≈ 13.4 µg/mL)	> 128	–
CCOC(=O)c1cc(-c2cccc(OCc3ccccc3C(F)(F)F)c2)on1	1.5 (≈ 0.587 µg/mL)	34.8 (≈ 13.6 µg/mL)	> 128	–
CCOC(=O)c1cc(-c2cccc(OCc3ccccc3[N+](=O)[O-])c2)on1	1.5 (≈ 0.553 µg/mL)	25.8 (≈ 9.5 µg/mL)	> 128	–
CCOC(=O)c1cc(-c2cccc(OCc3ccc(C(F)(F)F)cc3)c2)on1	0.4 (≈ 0.157 µg/mL)	11.8 (≈ 4.62 µg/mL)	> 128	–
CCOC(=O)c1cc(-c2cccc(OCc3cccc(Br)c3)c2)on1	0.8 (≈ 0.322 µg/mL)	12.7 (≈ 5.11 µg/mL)	> 128	–
CCOC(=O)c1ccc(COc2cccc(-c3cc(C(=O)OCC)no3)c2)cc1	0.4 (≈ 0.158 µg/mL)	32.7 (≈ 12.9 µg/mL)	> 128	–
CCOC(=O)c1cc(-c2cccc(OCc3cc(F)ccc3F)c2)on1	0.9 (≈ 0.323 µg/mL)	23.7 (≈ 8.52 µg/mL)	> 128	–
CCOC(=O)c1cc(-c2cccc(OCc3ccccc3F)c2)on1	1.1 (≈ 0.375 µg/mL)	19.1 (≈ 6.52 µg/mL)	–	–
CCOC(=O)c1cc(-c2cccc(OCc3cccc(C(=O)N4CCOCC4)c3)c2)on1	> 128	> 128	> 128	–

Compound	MIC [1] [µM]	MIC [2] [µM]	IC50 (Vero) [µM]	also measured
CCOC(=O)c1cc(COc2cc(C(F)(F)F)nc3c(C(F)(F)F)cccc23)on1	–	–	–	MIC [4]: 0.9 µM (≈ 0.391 µg/mL)
O=[N+]([O-])c1cn2c(n1)OC[C@@H](OCc1ccc(OC(F)(F)F)cc1)C2 [PRETOMANID]	0.3 (≈ 0.108 µg/mL)	3.8 (≈ 1.37 µg/mL)	–	–
CCOC(=O)c1cc(-c2cccc(OCc3ccc(F)c(F)c3F)c2)on1	0.9 (≈ 0.34 µg/mL)	12.6 (≈ 4.75 µg/mL)	> 128	–
CCOC(=O)c1cc(-c2cccc(OCc3c(F)cccc3F)c2)on1	1.2 (≈ 0.431 µg/mL)	12.8 (≈ 4.6 µg/mL)	> 128	–
CCOC(=O)c1cc(-c2ccccc2NC(=O)c2ccccc2)on1	> 128	> 128	–	–
CCOC(=O)c1cc(-c2cccc(OCc3ccc(F)c(F)c3)c2)on1	0.6 (≈ 0.216 µg/mL)	19.2 (≈ 6.9 µg/mL)	> 128	–
CCOC(=O)c1cc(-c2cccc(OCc3cccc(F)c3F)c2)on1	1.6 (≈ 0.575 µg/mL)	26.8 (≈ 9.63 µg/mL)	> 128	–
CCOC(=O)c1cc(-c2cccc(Oc3cccc(C(F)(F)F)c3)c2)on1	1 (≈ 0.377 µg/mL)	10.5 (≈ 3.96 µg/mL)	> 128	–
CCOC(=O)c1cc(-c2cccc(OCc3cccc(F)c3)c2)on1	0.8 (≈ 0.273 µg/mL)	18.9 (≈ 6.45 µg/mL)	> 128	–
CCOC(=O)c1cc(/C=C/c2cccc(C(F)(F)F)c2)on1	–	–	–	MIC [4]: 0.73 µM (≈ 0.227 µg/mL)
CCOC(=O)c1cc(-c2cccc(OCc3cccc(Cl)c3)c2)on1	1 (≈ 0.358 µg/mL)	10.8 (≈ 3.86 µg/mL)	> 128	–
CCOC(=O)c1cc(-c2ccc(NCc3cccc(C(F)(F)F)c3)cc2)on1	0.6 (≈ 0.234 µg/mL)	6.3 (≈ 2.46 µg/mL)	> 128	–
CCOC(=O)c1cc(-c2cccc(OCc3ccccc3Cl)c2)on1	0.9 (≈ 0.322 µg/mL)	10.1 (≈ 3.61 µg/mL)	> 128	–
CCOC(=O)c1cc(-c2cccc(OCc3cccc(C)c3)c2)on1	1.2 (≈ 0.405 µg/mL)	14.9 (≈ 5.03 µg/mL)	> 128	–
CCOC(=O)c1cc(-c2cccc(OCc3cc(F)cc(F)c3)c2)on1	4.4 (≈ 1.58 µg/mL)	16.6 (≈ 5.96 µg/mL)	> 128	–
CCOC(=O)c1cc(-c2cccc(NC(=O)c3cccc(C(F)(F)F)c3)c2)on1	1.4 (≈ 0.566 µg/mL)	28.3 (≈ 11.4 µg/mL)	> 128	–
NNC(=O)c1ccncc1 [ISONIAZID]	0.5 (≈ 0.0686 µg/mL)	> 128	–	MCC at 72 h [5]: > 128 µM
CCOC(=O)c1cc(-c2cccc(OCc3cc(F)ccc3Cl)c2)on1	0.9 (≈ 0.338 µg/mL)	15.1 (≈ 5.67 µg/mL)	–	–
OC(c1cc(C(F)(F)F)nc2c(C(F)(F)F)cccc12)C1CCCCN1 (stereo not drawn) [MEFLOQUINE]	–	–	–	MIC [4]: 13 µM (≈ 4.92 µg/mL)
CCOC(=O)c1cc(-c2cccc(OCc3cccc(OC(F)(F)F)c3)c2)on1	0.7 (≈ 0.285 µg/mL)	13.1 (≈ 5.34 µg/mL)	101	–
CCOC(=O)c1cc(-c2cccc(O)c2)on1	7.3 (≈ 1.7 µg/mL)	114 (≈ 26.6 µg/mL)	–	–
CCOC(=O)c1cc(-c2cccc(OCc3cccc(N)c3)c2)on1	1.5 (≈ 0.508 µg/mL)	25.8 (≈ 8.73 µg/mL)	> 128	–
CCOC(=O)c1cc(-c2cccc(OCc3cccc(OC)c3)c2)on1	2.1 (≈ 0.742 µg/mL)	26.7 (≈ 9.44 µg/mL)	> 128	–
